Data: ChEMBL document CHEMBL3865800, “Design, synthesis and biological evaluation of 4-anilinoquinazoline derivatives as new c-myc G-quadruplex ligands” (Eur J Med Chem, 2016)
pIC50, pKd: −log10 of the molar value. Active and inactive are the calls of the source. No cut-off for these calls is given here.

Key:
[1] = Cytotoxicity against human HeLa cells assessed as reduction in cell viability after 48 hrs by MTT assay; format: functional, cell-based
[2] = Cytotoxicity against mouse primary mesangial cells assessed as reduction in cell viability after 48 hrs by MTT assay; format: toxicity
[3] = Binding affinity to 5'-Pu22-3' c-myc G-quadruplex DNA (unknown origin) assessed as induction of parallel c-myc G-quadruplex conformation at 2 equiv after 6 hrs in absence of KCl by CD-spectroscopic analysis
In short: (§1)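 Pu22 at 3 μM final in 10 mM Tris-HCl buffer with ligand at 2 equiv, with 100 mM KCl or without KCl; heated 95 °C 5 min, slowly cooled, held ≥6 h; CD spectra 230–330 nm, 1 mm quartz cell, 1 nm bandwidth and step, 0.5 s/point, average of two scans.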

[4] = Binding affinity to F10T duplex DNA (unknown origin) assessed as change in melting temperature by FRET assay
In short: (§2)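 Fluorescence melting on real-time PCR instrument; 0.4 μM labelled oligonucleotide (FPu22T or duplex-forming F10T), ligand 2.0 μM, in 10 mM Tris-HCl pH 7.4 with 10 or 60 mM KCl; ex 470/em 530 nm at 1 °C steps over 37–99 °C, 30 s equilibration each; ΔTm = Tm(DNA+ligand) − Tm(DNA).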

[5] = Binding affinity to biotinylated double stranded DNA (unknown origin) after 240 secs by SPR assay
In short: (§3)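 SPR: biotinylated Pu22 and biotinylated duplex folded in 50 mM Tris-HCl pH 7.4, 150 mM KCl, 0.005% Tween20, captured (~1000 RU) on separate flow cells with a blank reference; ligand 0.0625–10 μM in running buffer, 240 s association then 240 s dissociation at 25 °C; equilibrium KD derived.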

[6] = Cytotoxicity against human A549 cells assessed as reduction in cell viability after 48 hrs by MTT assay; format: functional, cell-based; details: A549, 48 h
[7] = Drug uptake in human HeLa cells at 10 uM after 48 hrs
[8] = Binding affinity to 5'-Pu22-3' c-myc G-quadruplex DNA (unknown origin) assessed as maintainance of parallel c-myc G-quadruplex conformation at 2 equiv after 6 hrs in presence of KCl by CD-spectroscopic analysis; in short: as §1
[9] = Selectivity ratio of Kd for double stranded DNA (unknown origin) to Kd for biotinylated 5'-Pu22-3'-labelled c-myc G-quadruplex DNA
[10] = Binding affinity to 5'-FPu22T-3'-labelled c-myc G-quadruplex DNA (unknown origin) assessed as change in melting temperature by FRET assay; in short: as §2
[11] = Binding affinity to 5'-FPu22T-3'-labelled c-myc G-quadruplex DNA (unknown origin) assessed as change in melting temperature at 2 uM in presence ds26 DNA of by FRET assay
In short: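 FRET melting of 0.4 μM labelled FPu22T with ligand 2.0 μM, alone or with 10-fold (4 μM), 50-fold (20 μM) or 100-fold (40 μM) excess unlabelled duplex ds26 as competitor; Tris-HCl 10 mM pH 7.4 with 10 or 60 mM KCl; ex 470/em 530 nm read every 1 °C from 37–99 °C, 30 s hold; ΔTm = Tm(DNA+ligand) − Tm(DNA).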

[12] = Cytotoxicity against human CA46 cells assessed as reduction in cell viability after 48 hrs by MTT assay; format: functional, cell-based; details: CA46, 48 h
[13] = Cytotoxicity against human Raji cells assessed as reduction in cell viability after 48 hrs by MTT assay; format: functional, cell-based
[14] = Binding affinity to biotinylated 5'-Pu22-3'-labelled c-myc G-quadruplex DNA (unknown origin) after 240 secs by SPR assay; in short: as §3
[15] = test system: HeLa; assay: Binding affinity to c-myc G-quadruplex DNA in human HeLa cells assessed as reduction in c-myc gene expression at 1.25 to 10 uM after 6 hrs by Western blot analysis; format: cell-based
In short: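 HeLa treated 6 h at 0–10 μM; lysates BCA-quantified, 20 μg protein on 12% SDS–PAGE, transferred to nitrocellulose, blocked in 5% BSA/TBS-Tween; probed with anti-c-myc and anti-GAPDH (loading control), HRP secondary, chemiluminescent detection.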

[16] = Cell cycle arrest in human HeLa cells assessed as accumulation at G0/G1 phase at 1.25 uM after 48 hrs by propidium iodide based FACS analysis (reference value: 35.9 %); format: functional
[17] = Cell cycle arrest in human HeLa cells assessed as accumulation at G0/G1 phase at 2.5 uM after 48 hrs by propidium iodide based FACS analysis (reference value: 35.9 %); format: functional
[18] = organism: Mus musculus; assay: Cytotoxicity against mouse primary mesangial cells assessed as cell growth inhibition at 1.25 to 10 uM after 80 hrs by RTCA assay; format: toxicity, cell-based
[19] = Cell cycle arrest in human HeLa cells assessed as accumulation at G2/M phase after 48 hrs by propidium iodide based FACS analysis (reference value: 46.1 %); format: functional
[20] = Cell cycle arrest in human HeLa cells assessed as accumulation at G0/G1 phase after 24 hrs by propidium iodide based FACS analysis (reference value: 30.8 %); format: functional
[21] = test system: HeLa; assay: Cytotoxicity against human HeLa cells assessed as cell growth inhibition at 1.25 to 10 uM after 80 hrs by RTCA assay; format: functional, cell-based
[22] = Cell cycle arrest in human HeLa cells assessed as accumulation at G0/G1 phase at 5 uM after 48 hrs by propidium iodide based FACS analysis (reference value: 35.9 %); format: functional
[23] = test system: HeLa; assay: Binding affinity to c-myc G-quadruplex DNA in human HeLa cells assessed as inhibition of c-myc transcription after 3 hrs by RT-PCR analysis; format: cell-based
In short: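 HeLa (2×10^5/well) treated 3 h with 1.25–10 μM or DMSO; total RNA oligo-dT primed, M-MLV reverse transcribed (70 °C 10 min; 42 °C 1 h; 70 °C 15 min); c-myc and β-actin (internal control) amplified by real-time PCR, products run on 1.5% agarose.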

[24] = Cell cycle arrest in human HeLa cells assessed as accumulation at G2/M phase at 1.25 uM after 48 hrs by propidium iodide based FACS analysis (reference value: 33.7 %); format: functional
[25] = Cell cycle arrest in human HeLa cells assessed as accumulation at S phase after 12 hrs by propidium iodide based FACS analysis (reference value: 23.1 %); format: functional
[26] = Cell cycle arrest in human HeLa cells assessed as accumulation at G2/M phase after 12 hrs by propidium iodide based FACS analysis (reference value: 46.1 %); format: functional
[27] = Cell cycle arrest in human HeLa cells assessed as accumulation at G2/M phase at 2.5 uM after 48 hrs by propidium iodide based FACS analysis (reference value: 33.7 %); format: functional
[28] = Cell cycle arrest in human HeLa cells assessed as accumulation at S phase at 2.5 uM after 48 hrs by propidium iodide based FACS analysis (reference value: 28.6 %); format: functional
[29] = Cell cycle arrest in human HeLa cells assessed as accumulation at S phase at 5 uM after 48 hrs by propidium iodide based FACS analysis (reference value: 28.6 %); format: functional
[30] = Cell cycle arrest in human HeLa cells assessed as accumulation at G2/M phase after 24 hrs by propidium iodide based FACS analysis (reference value: 46.1 %); format: functional
[31] = Cell cycle arrest in human HeLa cells assessed as accumulation at S phase after 48 hrs by propidium iodide based FACS analysis (reference value: 23.1 %); format: functional
[32] = Cell cycle arrest in human HeLa cells assessed as accumulation at S phase after 24 hrs by propidium iodide based FACS analysis (reference value: 23.1 %); format: functional
[33] = Cell cycle arrest in human HeLa cells assessed as accumulation at G2/M phase at 5 uM after 48 hrs by propidium iodide based FACS analysis (reference value: 33.7 %); format: functional
[34] = Cell cycle arrest in human HeLa cells assessed as accumulation at G0/G1 phase after 12 hrs by propidium iodide based FACS analysis (reference value: 30.8 %); format: functional
[35] = Cell cycle arrest in human HeLa cells assessed as accumulation at S phase at 1.25 uM after 48 hrs by propidium iodide based FACS analysis (reference value: 28.6 %); format: functional
[36] = Cell cycle arrest in human HeLa cells assessed as accumulation at G0/G1 phase after 48 hrs by propidium iodide based FACS analysis (reference value: 30.8 %); format: functional

O=C(CCN1CCCC1)Nc1ccc(Nc2nc(-c3ccccc3NC(=O)CCN3CCCC3)nc3ccccc23)cc1
pIC50 [1]: 5.15 | IC50 at 48 h [2]: 23.3 µM | Activity [3]: Active | ΔTm [4]: 0.9 °C | pKd [5]: < 5.00 | pIC50 [6]: 4.58 | Drug uptake [7]: Active | Activity [8]: Active | Selectivity ratio [9]: > 50 | ΔTm [10]: 14.2 °C | Activity [11]: Active | pIC50 [12]: 5.14 | pIC50 [13]: 5.40 | pKd [14]: 6.70

CCN(CC)CCC(=O)Nc1ccc(Nc2nc(-c3ccccc3NC(=O)CCN(CC)CC)nc3ccccc23)cc1
pIC50 [1]: 5.36 | inhibition [15]: Active | Activity [16]: 48.4% | Activity [17]: 48.9% | IC50 at 48 h [2]: 13.1 µM | Activity [3]: Active | ΔTm [4]: 0.8 °C | Activity [18]: Non-Toxic | Activity [19]: 22.1% | pKd [5]: < 5.00 | pIC50 [6]: 5.23 | Drug uptake [7]: Active | Activity [8]: Active | Activity [20]: 43.5% | growth inhibition (GI) [21]: Active | Activity [22]: 54.8% | Selectivity ratio [9]: > 47.6 | ΔTm [10]: 19.6 °C | inhibition [23]: Dose-dependent effect | Activity [24]: 22.2% | Activity [25]: 19.4% | Activity [11]: Active | pIC50 [12]: 5.19 | Activity [26]: 38.8% | Activity [27]: 18.4% | Activity [28]: 30.2% | pIC50 [13]: 5.51 | Activity [29]: 29% | Activity [30]: 38.1% | pKd [14]: 6.68 | Activity [31]: 16.8% | Activity [32]: 18.4% | Activity [33]: 12.7% | Activity [34]: 41.8% | Activity [35]: 26.4% | Activity [36]: 61.1%

O=C(CN1CCCC1)Nc1ccc(Nc2nc(-c3ccccc3NC(=O)CN3CCCC3)nc3ccccc23)cc1
pIC50 [1]: 5.54 | IC50 at 48 h [2]: 16.5 µM | Activity [3]: Active | ΔTm [4]: 0.6 °C | pKd [5]: < 5.00 | pIC50 [6]: 4.73 | Drug uptake [7]: Active | Activity [8]: Active | Selectivity ratio [9]: > 62.5 | ΔTm [10]: 13.3 °C | Activity [11]: Active | pIC50 [12]: 5.74 | pIC50 [13]: 5.72 | pKd [14]: 6.80

O=C(CCN1CCCCC1)Nc1ccc(Nc2nc(-c3ccccc3NC(=O)CCN3CCCCC3)nc3ccccc23)cc1
pIC50 [1]: 5.13 | IC50 at 48 h [2]: 6.3 µM | Activity [3]: Active | ΔTm [4]: 1.4 °C | pKd [5]: < 5.00 | pIC50 [6]: 5.12 | Activity [8]: Active | Selectivity ratio [9]: > 45.4 | ΔTm [10]: 17.9 °C | Activity [11]: Active | pIC50 [12]: 5.35 | pIC50 [13]: 5.89 | pKd [14]: 6.66
